Screens from PubChem.
HTR1E agonist: activates the human 5-HT1E serotonin receptor. CHO 5-HT1E Ga15 NFAT-bla reporter, FRET; 0% DMSO wells, 100% control agonist wells. activation, % at 6 µM. 0.69% of 65,000 active. AID 574;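 active means activation above a set limit, the screen-wide mean activation plus 3 SD, cut at about 8.5% in these data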;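 further: 100% = positive control agonist at 1 µM giving full maximal response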
Target sequence (P28566 whole entry, looked up): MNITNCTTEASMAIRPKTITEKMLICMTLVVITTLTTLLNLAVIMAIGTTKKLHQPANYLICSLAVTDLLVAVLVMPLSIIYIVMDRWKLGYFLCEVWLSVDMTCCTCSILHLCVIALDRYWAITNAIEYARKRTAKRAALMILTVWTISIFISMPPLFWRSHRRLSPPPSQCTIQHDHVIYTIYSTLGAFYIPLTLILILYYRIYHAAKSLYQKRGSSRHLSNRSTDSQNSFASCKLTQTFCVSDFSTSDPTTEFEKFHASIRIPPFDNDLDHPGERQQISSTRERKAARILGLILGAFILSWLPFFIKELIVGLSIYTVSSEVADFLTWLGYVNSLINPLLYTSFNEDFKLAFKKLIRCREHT
5HT1a antag: antagonists of human 5-HT1a serotonin receptor. P08908. inhibition, % at 10 µM. CHO 5-HT1a Ga15 NFAT-bla reporter, antagonist mode. 0.68% of 62,000 active;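 active means inhibition above the mean of all tested compounds plus 3 SD, cut at about 43% in these data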;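 further: receptor stimulated by 5-CT agonist at 100 nM near EC80; beta-lactamase reporter measured by ratiometric fluorescence of a cleavable substrate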
S1P3 agonist: S1P3 (human) receptor agonism; S1P3 NFAT-BLA reporter cells, FRET ratio; relative to 1 µM S1P, basal subtracted; 0.1% of 60,000 active; AID 373; Q99500; activation, % at 4.5 µM;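 active means activation above the screen-wide mean plus 3 SD, cut at about 4.5% in these data, passing the limit was not always enough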
Target sequence (Q99500 whole entry, looked up): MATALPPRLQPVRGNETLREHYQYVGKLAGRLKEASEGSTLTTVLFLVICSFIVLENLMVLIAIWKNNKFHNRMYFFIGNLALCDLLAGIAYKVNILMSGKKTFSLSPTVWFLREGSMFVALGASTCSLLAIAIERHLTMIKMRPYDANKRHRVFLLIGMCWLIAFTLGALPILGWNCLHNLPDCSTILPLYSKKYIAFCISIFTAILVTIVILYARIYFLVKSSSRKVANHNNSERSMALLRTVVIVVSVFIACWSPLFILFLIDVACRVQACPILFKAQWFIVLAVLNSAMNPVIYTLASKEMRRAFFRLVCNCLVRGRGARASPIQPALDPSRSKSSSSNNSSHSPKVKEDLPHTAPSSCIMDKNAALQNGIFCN
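material = human S1P3 NFAT-BLA reporter CHO cells | schedule = 4 h compound at 37 °C, 2 h substrate at RT | measured by = fluorescent BLA substrate, ex 405 nm, em 460/535 nm ratio | controls = 1 µM S1P reference | replication = primary once, confirmation triplicate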
S1P1 ag pot: agonists and agonism potentiators of human S1P1 receptor. P21453. S1P1 CRE-bla cells, forskolin, beta-lactamase FRET, potentiator mode; S1P1 agonist co-added at EC20, 2 nM; 100% = saturating reference agonist, 0% = basal. activation, % at 9.5 µM. 0.57% of 56,000 active;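 active means activation above a cutoff set at the mean activation of all tested compounds plus 3 SD, cut at about 54% in these data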;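 further: forskolin at 4 µM as EC80 and the EC20 agonist is SEW2871; 100% = SEW2871 at its EC100 plus forskolin at EC80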
HTR1A agonist: activates the human 5-HT1a serotonin receptor; CHO 5-HT1a Ga15 NFAT-bla reporter, FRET ratio; 0% basal, 100% maximal reference agonist; activation, % at 10 µM; 0.56% of 65,000 active; AID 567;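 active means activation above the screen-wide mean activation plus 3 SD, cut at about 19% in these data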;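 further: 0% = DMSO wells and 100% = 5-CT at EC100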
5HT1E antag: 5-HT1E (human) receptor antagonism. P28566. inhibition, % at 6 µM. 0.99% of 65,000 active. CHO 5-HT1E Ga15 NFAT-bla reporter, FRET, antagonist;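 active means inhibition above a set limit, the mean inhibition across every tested compound plus 3 SD, cut at about 29% in these data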;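 further: signal is the 460 over 535 nm emission ratio of beta-lactamase substrate; 0% = agonist plus DMSO wells and 100% = wells without agonist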
Starred values were filed as active, the others as inactive; / = no result shown. In the library only some 3% were active in any assay of this set; here they are far more common.

SMILES | HTR1E agonist | 5HT1a antag | S1P3 agonist | S1P1 ag pot | HTR1A agonist | 5HT1E antag
O=C(c1cccc(C(=O)N2CCN(c3ccccc3F)CC2)c1)N1CCN(c2ccccc2F)CC1 | 0.1 | 2.6 | -0.3 | / | 1.2 | -4.7
Cc1ccc(S(=O)(=O)N(C)Cc2ccc(-c3nnco3)cc2)cc1 | -0.2 | 16.5 | 0.4 | 22.2 | -0.7 | 0.8
COc1ccccc1-c1nnc2sc(-c3cnccn3)nn12 | 0.1 | 1.0 | -1.0 | -7.1 | -2.1 | -8.6
Cc1ccnc(NC(=O)CCC(=O)N(CC(=O)NCC2CCCO2)Cc2ccc(F)cc2)c1 (stereo unspecified) | -0.3 | -6.9 | -0.2 | 0.8 | -1.3 | -8.1
COc1ccccc1N1CCN(C(=O)CSc2nc3ncnc(N)c3[nH]2)CC1 | 2.7 | -7.9 | -0.8 | / | 0.8 | 1.4
COc1ccc(C2CC(C(F)(F)F)n3nc(C(=O)NCCN4CCOCC4)cc3N2)cc1 (stereo unspecified) | -0.1 | 15.3 | -1.6 | -13.4 | 36.0* | 1.9
CN1/C(=C\C(=O)COc2ccc3c(c2)OCO3)C(C)(C)c2ccccc21 | 13.8* | 10.5 | -1.0 | 28.8 | -4.9 | 0.7
CC(=O)Nc1nc2n(n1)C(c1ccccc1)C=C(c1ccccc1)N2 (stereo unspecified) | -0.8 | 30.3 | -1.5 | / | -2.4 | 34.2*
COc1cccc2c1C(=O)c1c(O)c3c(c(O)c1C2=O)C[C@@](O)(C(C)=O)C[C@@H]3O[C@H]1C[C@H](N)[C@H](O)[C@H](C)O1 | -1.2 | / | -1.6 | 120.4 | 0.5 | 57.0*
COc1ccc(OC)c(-c2csc(N(Cc3ccco3)C(=O)c3cccs3)n2)c1 | 2.0 | 43.1* | -1.7 | 22.3 | 5.2 | 2.1
COc1ccccc1-c1nnc2sc(-c3ccc(N(C)C)cc3)nn12 | 0.8 | 67.7* | -1.8 | -66.7 | -4.4 | 86.1*
c1ccc(Cn2nnnc2C(c2cccs2)N2CCc3ccccc3C2)cc1 (stereo unspecified) | -0.6 | 52.5* | -1.1 | 40.1 | -0.4 | 13.1
CC(C)c1nnc(NC(=O)CCS(=O)(=O)c2nc(-c3cccs3)cc(C(F)(F)F)n2)s1 | 0.2 | 35.5 | -1.1 | 18.2 | -1.2 | 13.7
COc1cccc(N2CCN(C3CC(=O)N(c4ccc(Cl)c(Cl)c4)C3=O)CC2)c1 (stereo unspecified) | 0.3 | -6.7 | 0.8 | -12.0 | 1.9 | -1.2
CCc1ccc(-c2nc(CN3CCCC(C(=O)NCCc4ccc(OC)c(OC)c4)C3)c(C)o2)cc1 (stereo unspecified) | 1.6 | -1.2 | -0.5 | -14.4 | 37.5* | -16.9
Cn1c(=O)c2ncn(CC(=O)Nc3ccc4oc(-c5cccc6ccccc56)nc4c3)c2n(C)c1=O | -0.4 | -1.4 | -1.0 | -6.5 | -0.6 | 0.6
COc1ccccc1-c1nnc2sc(-c3cc4ccccc4o3)nn12 | 0.1 | 18.6 | -0.2 | -7.8 | -1.8 | 36.2*
CCCC(=O)NC(c1ccco1)c1cc(Cl)c2cccnc2c1O (stereo unspecified) | -1.3 | 28.7 | -2.0 | 28.5 | -5.0 | 5.2
COc1ccc(CCNC(=O)C2CCN(Cc3nc(-c4cccc(Cl)c4)oc3C)CC2)cc1OC | 1.9 | 1.0 | -0.7 | 19.7 | 1.2 | -10.6
c1ccc(-c2nc(NC3CC3)nc(-n3ccnc3)n2)cc1 | 1.8 | 28.8 | -0.4 | -10.9 | -0.1 | 29.3*
CCCC(=O)Nc1ccc(-c2nc3cc(C)ccc3o2)cc1 | -0.2 | 7.4 | -0.7 | 70.5* | 0.3 | -5.8
CCN(CC)C(=O)C1CCN(Cc2ccc(Br)cc2)CC1 | -0.7 | -12.5 | -0.6 | -3.3 | -2.2 | 7.0
CC(NC(=O)c1cccnc1)c1ccc2c(c1)OCO2 (stereo unspecified) | 1.1 | -0.6 | -1.2 | -16.3 | 0.0 | -1.6
CCN(CC)C(=O)CSc1ccccc1N | -0.6 | -4.8 | -0.8 | / | 19.9* | -7.9
CCOc1ccc(NC(=O)CN(C)CC(=O)Nc2ccccc2C#N)cc1OCC | -0.5 | -9.8 | 0.2 | -7.4 | 288.6* | 7.2
SMILES | HTR1E agonist | 5HT1a antag | S1P3 agonist | S1P1 ag pot | HTR1A agonist | 5HT1E antag
COc1ccccc1-c1cc(C(F)(F)F)nc(N2CCCC2)n1 | -0.8 | -7.2 | / | / | 5.5 | 2.0
O=C(CCCN1Cc2ccccc2C1)c1ccc(F)cc1 | 0.7 | 27.2 | -1.5 | -4.4 | 21.9* | 1.0
COc1ccc2c(c1)C(=O)N(c1ccccc1OC)C(=O)C2(C)C | -0.1 | -0.7 | -0.3 | 3.4 | -0.8 | 9.6
Cc1cccc(N=c2oc3cc(O)ccc3cc2C(N)=O)c1 | 24.1* | -189.7 | 2.1 | -104.6 | 63.6* | -15.2
O=C(Cc1cccs1)N(Cc1ccco1)C1(C(=O)NC2CCCC2)CCCCC1 | -0.3 | 62.7* | / | / | -3.0 | 1.3
Oc1c(C(Nc2nc3ccccc3s2)c2ccco2)ccc2cccnc12 (stereo unspecified) | -0.6 | 61.6* | -2.2 | 5.1 | 5.6 | 34.5*
N#Cc1nc(COc2ccc(F)cc2)oc1N1CCCC1 | 1.5 | -4.4 | / | / | 3.1 | 0.5
CN1C(=O)c2oc3ccc(Br)cc3c(=O)c2C1c1ccncc1 (stereo unspecified) | -2.5 | -1.5 | -1.4 | 11.4 | -1.1 | 19.0
O=C(c1nc2n(n1)C(c1ccc(Cl)cc1)C=C(c1ccccc1)N2)N1CCOCC1 (stereo unspecified) | -0.7 | 28.3 | -0.2 | / | -1.7 | 42.0*
COc1cccc2cc(C(=O)NCC3CCCO3)c(=O)oc12 (stereo unspecified) | -0.5 | -2.0 | / | / | 0.6 | -1.4
CCC(=O)Oc1ccc2c(C)cc(=O)oc2c1C | -0.2 | 6.2 | -2.1 | -1.4 | 65.0* | 6.3
Nc1nsc2ccccc12 | -1.6 | 73.3* | -2.1 | 39.0 | -5.8 | 25.0
Cc1cc(/C=N/n2cnnc2)c(C)n1-c1ccc(OCc2ccc(F)cc2)cc1 | 0.6 | 20.7 | -2.3 | 142.1* | -2.1 | 20.5
CCC(C)(C(=O)NC1CCCC1)N(Cc1cccs1)C(C)=O (stereo unspecified) | 0.1 | 16.2 | / | / | -2.3 | 5.7
Cc1cccc(-c2nc(CS(=O)CC(=O)NC3CCCC3)c(C)o2)c1 (stereo unspecified) | -0.1 | -3.4 | -0.9 | 13.0 | 36.8* | 13.2
COc1ccccc1-c1cc(C(F)(F)F)nc(S(=O)(=O)CCCC(=O)NC(C)C)n1 | 4.6 | 39.8 | 1.0 | -13.2 | -1.3 | 48.0*
COc1ccccc1-n1c(CNc2c(C)cccc2C)nnc1SCC(=O)N1CCOCC1 | -0.7 | -1.7 | -0.5 | -2.4 | -1.4 | 2.6
CCN(CC)CCN=C1CCCc2ccccc2N1 | -0.4 | 4.1 | 0.1 | -15.3 | -1.6 | -7.9
Nc1nc2ccccc2nc1N | -0.4 | 3.4 | -2.1 | -19.9 | -1.8 | -6.2
CC(C)OCCCNC(=O)Cn1nc(-c2ccccc2)ccc1=O | 0.6 | 10.2 | -1.4 | 7.6 | -1.3 | -3.2
